# Source: ChEMBL document CHEMBL4145453, “Synthesis, physicochemical properties, and biological activity of bile acids 3-glucuronides: Novel insights into bile acid signalling and detoxification” (Eur J Med Chem, 2018)
# Tests used:
# [1] = Solubility of the compound in pH 1 HCl solution at 300 uM after 24 hrs by HPLC-ESI-MS analysis; type: physicochemical
# Summary of the method: (§1)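 Dried 1 mM stock (300 µL) was redissolved in 1 mL PBS pH 7.4 or acid solution pH 1.0 (nominal about 300 µM). Stirred 24 h at r.t., centrifuged, diluted 1:100 or 1:10, then quantified by HPLC-ESI-MS/MS in MRM mode against a 6-point calibration (0.01–10 µM).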
# [2] = Solubility of the compound in pH 7.4 PBS buffer at 300 uM after 24 hrs by HPLC-ESI-MS analysis; type: physicochemical; summary of the method: as §1
# [3] = target: albumin (Bos taurus, UniProt P02769); assay: Binding affinity to bovine serum albumin at 10 uM after 24 hrs by equilibrium dialysis method; type: ADME; conditions: cattle, read-out: PB (converted)
# Chain of albumin (P02769 whole entry): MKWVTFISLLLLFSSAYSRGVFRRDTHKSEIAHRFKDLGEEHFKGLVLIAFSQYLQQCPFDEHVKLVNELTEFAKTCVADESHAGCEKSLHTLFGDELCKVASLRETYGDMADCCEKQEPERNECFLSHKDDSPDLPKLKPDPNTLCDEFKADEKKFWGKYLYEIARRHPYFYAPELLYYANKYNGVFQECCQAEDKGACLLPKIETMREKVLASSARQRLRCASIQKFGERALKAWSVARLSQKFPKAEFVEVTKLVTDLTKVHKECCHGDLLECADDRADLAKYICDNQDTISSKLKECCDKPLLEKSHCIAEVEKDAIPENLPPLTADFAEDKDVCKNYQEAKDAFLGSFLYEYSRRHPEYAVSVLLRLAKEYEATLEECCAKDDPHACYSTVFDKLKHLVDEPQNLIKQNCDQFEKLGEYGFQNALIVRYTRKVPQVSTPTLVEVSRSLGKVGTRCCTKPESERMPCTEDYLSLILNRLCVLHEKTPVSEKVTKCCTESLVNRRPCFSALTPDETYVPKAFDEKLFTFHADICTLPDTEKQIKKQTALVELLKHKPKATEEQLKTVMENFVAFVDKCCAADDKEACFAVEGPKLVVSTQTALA
# [4] = Octanol-HCl distribution coefficient, log P of the compound at pH 1 at 1 uM after 24 hrs by shake flask method; type: physicochemical
# Summary of the method: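 Shake-flask method, 1 µM bile acid in mutually pre-saturated 1-octanol/DPBS pH 7.4 or 1-octanol/HCl pH 1.0 (50:50). Equilibrated 24 h with stirring at r.t., then centrifuged. Aqueous-phase concentration before and after partition measured by HPLC-ESI-MS/MS.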
# [5] = target: T1, Bile acid receptor (Homo sapiens, UniProt Q96RI1); assay: Agonist activity at GST-tagged FXR-LBD (unknown origin) assessed as biotin-labeled SRC-1 recruitment after 30 mins by Alpha Screen assay
# T1 sequence (Q96RI1 whole entry): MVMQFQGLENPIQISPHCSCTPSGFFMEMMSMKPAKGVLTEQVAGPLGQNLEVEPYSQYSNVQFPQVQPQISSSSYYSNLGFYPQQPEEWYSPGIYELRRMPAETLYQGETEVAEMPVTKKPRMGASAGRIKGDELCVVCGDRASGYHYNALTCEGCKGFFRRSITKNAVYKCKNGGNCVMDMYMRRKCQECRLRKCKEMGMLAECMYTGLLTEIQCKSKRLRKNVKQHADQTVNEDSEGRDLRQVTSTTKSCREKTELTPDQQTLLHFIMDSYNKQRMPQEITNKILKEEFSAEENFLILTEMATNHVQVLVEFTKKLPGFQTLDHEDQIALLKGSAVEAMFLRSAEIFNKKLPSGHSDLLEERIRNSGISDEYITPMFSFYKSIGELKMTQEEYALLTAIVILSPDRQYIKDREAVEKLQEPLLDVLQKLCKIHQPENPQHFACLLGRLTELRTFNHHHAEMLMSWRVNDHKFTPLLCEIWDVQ
# [6] = target: T2, Bile acid receptor (Homo sapiens) (UniProt Q96RI1); assay: Agonist activity at GST-tagged FXR-LBD (unknown origin) assessed as biotin-labeled SRC-1 recruitment after 30 mins by Alpha Screen assay relative to CDCA
# T2 sequence (whole entry): T1 sequence (Q96RI1 whole entry)
# Summary of the method: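 GST-FXR-LBD (10 nM) with biotinylated SRC-1 peptide (30 nM), anti-GST acceptor and streptavidin donor beads; buffer 50 mM Tris pH 7.4, 50 mM KCl, 0.1% BSA, 1 mM DTT. Compound in DMSO, 30 min r.t., then beads 4 h dark r.t.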
Structure (SMILES),"solubility at 24 h, 300 µM [1] [µM]","solubility at 24 h, 300 µM [2] [µM]","fraction unbound at 24 h, 10 µM [3]","logD at 24 h, 1 µM [4]",EC50 [5] [µM],Efficacy [6] [%]
C[C@H](CCC(=O)O)[C@H]1CC[C@H]2[C@@H]3[C@H](O)C[C@@H]4C[C@H](O)CC[C@]4(C)[C@H]3CC[C@]12C [CHENODIOL],33,282,0.015,2.5,–,–
C[C@H](CCC(=O)O)[C@H]1CC[C@H]2[C@@H]3CC[C@@H]4C[C@H](O)CC[C@]4(C)[C@H]3C[C@H](O)[C@]12C [DEOXYCHOLIC ACID],–,–,–,–,45,7
